Source: the RNAGym collection of RNA variant scans (doi:10.1126/science.aae0568)
Fewer inactive variants are shown than the library holds.

B1: tRNA (parent)
chain: GUUCCGUUGGCGUAAUGGUAACGCGUCUCCCUCCUAAGGAGAAGACUGCGGGUUCGAGUCCCGUACGGAACG

Variants of: B1
Assay: yeast fitness relative to wild type (ratio to wild type); higher = fitter; tRNA-Arg(CCU), competitive growth, 37 C, YPD
Summary of the method: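 Gene amplicons from the start population and from each of six end populations were read by 100-nucleotide paired-end sequencing. Those end populations came from pooled Saccharomyces cerevisiae strains carrying tRNA-Arg(CCU) gene variants at the native locus, competed in YPD at 37°C for 24 hours. Fitness relative to wild type was worked out from changes in genotype frequencies. Genotypes needed ≥ 100 starting reads, and estimates < 0.5 were set to 0.5.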

Row | Variant | yeast fitness
1 | GUUCCGUUGGCGUAAUGGUAACGCGUCUCCCUCCUAAGGAGAAGACUGCGGGUUCGAAUCCCGUACGGCACG [G58A A69C] | 0.955
2 | GUUCCGUUGGCGUAAUGGUAACGCGUCUCCCUCCUAAGGAGAAGACUGCGGGUUCGAAUCCCGUACGGGACG [G58A A69G] | 1.15
3 | GUUCCGUUGGCGUAAUGGUAACGCGUCUCCCUCCUAAGGAGAAGACUGCGGGUUCGAAUCCCGUUCGGAACG [G58A A65U] | 1.04
4 | GUUCCGUUGGCGUAAUGGUAACGCGUCUCCCUCCUAAGGAGAAGACUGCGGGUUCGAAUCGCGUACGGAACG [G58A C61G] | 0.668
5 | GUUCCGUUGGCGUAAUGGUAACGCGUCUCCCUCCUAAGGAGAAGACUGCGGGUUCGCGUCCCCUACGGAACG [A57C G63C] | 0.601
6 | GUUCCGUUGGCGUAAUGGUAACGCGUCUCCCUCCUAAGGAGAAGACUGCGGGUUCGCGUCCCGUUCGGAACG [A57C A65U] | 0.606
7 | GUUCCGUUGGCGUAAUGGUAACGCGUCUCCCUCCUAAGGAGAAGACUGCGGGUUCGCGUCCCGUGCGGAACG [A57C A65G] | 0.573
8 | GUUCCGUUGGCGUAAUGGUAACGCGUCUCCCUCCUAAGGAGAAGACUGCGGGUUCUAGUCCCGUUCGCAACG [G56U A65U G68C] | ≤ 0.5
9 | GUUCCGUUGGCGUAAUGGUAACGCGUCUCCCUCCUAAGGAGAAGACUGCGGGUUCGGGUCCUGUACGGAACG [A57G C62U] | 0.781
10 | GUUCCGUUGGCGUAAUGGUAACGCGUCUCCCUCCUAAGGAGAAGACUGCGGGUUCGUGUCCAGAACGGAACG [A57U C62A U64A] | ≤ 0.5
11 | GUUCCGUUGGCGUAAUGGUAACGCGUCUCCCUCCUAAGGAGAAGACUGCGGGUUCGGGUCCCGUGCGGCACG [A57G A65G A69C] | 0.7
12 | GUUCCGUUGGCGUAAUGGUAACGCGUCUCCCUCCUAAGGAGAAGACUGCGGGUUCUAAUCCCGUACGGAACG [G56U G58A] | 0.589
13 | GUUCCGUUGGCGUAAUGGUAACGCGUCUCCCUCCUAAGGAGAAGACUGCGGGUUCUACUCCCGUACGGAACG [G56U G58C] | 0.75
14 | GUUCCGUUGGCGUAAUGGUAACGCGUCUCCCUCCUAAGGAGAAGACUGCGGGUUCCAGACCCGUACGGAACG [G56C U59A] | 0.663
15 | GUUCCGUUGGCGUAAUGGUAACGCGUCUCCCUCCUAAGGAGAAGACUGCGGGUUCGAAUCCGGUACGGAACG [G58A C62G] | 1.14
16 | GUUCCGUUGGCGUAAUGGUAACGCGUCUCCCUCCUAAGGAGAAGACUGCGGGUUCGGGCCCCGUACGGAACG [A57G U59C] | 0.864
17 | GUUCCGUUGGCGUAAUGGUAACGCGUCUCCCUCCUAAGGAGAAGACUGCGGGUUCGGGGCCCGUACGGAACG [A57G U59G] | 0.941
18 | GUUCCGUUGGCGUAAUGGUAACGCGUCUCCCUCCUAAGGAGAAGACUGCGGGUUCGCGCCCCGUACGGAACG [A57C U59C] | 0.613
19 | GUUCCGUUGGCGUAAUGGUAACGCGUCUCCCUCCUAAGGAGAAGACUGCGGGUUCGUGUCCCGUAUGGAACG [A57U C66U] | 0.583

Row | Variant | yeast fitness
20 | GUUCCGUUGGCGUAAUGGUAACGCGUCUCCCUCCUAAGGAGAAGACUGCGGGUUCGGGUCCCGUACGGACCG [A57G A70C] | 0.859
21 | GUUCCGUUGGCGUAAUGGUAACGCGUCUCCCUCCUAAGGAGAAGACUGCGGGUUCCAGUCCGGUACGCAACG [G56C C62G G68C] | 0.56
22 | GUUCCGUUGGCGUAAUGGUAACGCGUCUCCCUCCUAAGGAGAAGACUGCGGGUUCGUGUCCCGUUCGCGACG [A57U A65U G68C A69G] | ≤ 0.5
23 | GUUCCGUUGGCGUAAUGGUAACGCGUCUCCCUCCUAAGGAGAAGACUGCGGGUUCGUGUCCCGUACCGAACG [A57U G67C] | 0.817
24 | GUUCCGUUGGCGUAAUGGUAACGCGUCUCCCUCCUAAGGAGAAGACUGCGGGUUCCAGUCCCGUACCGAACG [G56C G67C] | 0.696
25 | GUUCCGUUGGCGUAAUGGUAACGCGUCUCCCUCCUAAGGAGAAGACUGCGGGUUCGUGUCCCGUAUGCUACG [A57U C66U G68C A69U] | ≤ 0.5
26 | GUUCCGUUGGCGUAAUGGUAACGCGUCUCCCUCCUAAGGAGAAGACUGCGGGUUCGUGUCCCGAACGGAACG [A57U U64A] | 0.678
27 | GUUCCGUUGGCGUAAUGGUAACGCGUCUCCCUCCUAAGGAGAAGACUGCGGGUUCGUGUCUCGUACGGAACG [A57U C61U] | 0.642
28 | GUUCCGUUGGCGUAAUGGUAACGCGUCUCCCUCCUAAGGAGAAGACUGCGGGUUCGGGUCCCGUACUGAACG [A57G G67U] | 0.869
29 | GUUCCGUUGGCGUAAUGGUAACGCGUCUCCCUCCUAAGGAGAAGACUGCGGGUUCGGGUCCCGUACAGAACG [A57G G67A] | 0.878
30 | GUUCCGUUGGCGUAAUGGUAACGCGUCUCCCUCCUAAGGAGAAGACUGCGGGUUCGUGCCCCGUACGGAACG [A57U U59C] | 0.569
31 | GUUCCGUUGGCGUAAUGGUAACGCGUCUCCCUCCUAAGGAGAAGACUGCGGGUUCGUGUCCCCAACGGAUCG [A57U G63C U64A A70U] | 0.646
32 | GUUCCGUUGGCGUAAUGGUAACGCGUCUCCCUCCUAAGGAGAAGACUGCGGGUUCGGCUCCCGUACGGAACG [A57G G58C] | 1.03
33 | GUUCCGUUGGCGUAAUGGUAACGCGUCUCCCUCCUAAGGAGAAGACUGCGGGUUCGGAUCCCGUACGGAACG [A57G G58A] | 1.01
34 | GUUCCGUUGGCGUAAUGGUAACGCGUCUCCCUCCUAAGGAGAAGACUGCGGGUUCGCGUGCCGUACGGAACG [A57C C60G] | 0.503
35 | GUUCCGUUGGCGUAAUGGUAACGCGUCUCCCUCCUAAGGAGAAGACUGCGGGUUCGCGUUCCGUACGGAACG [A57C C60U] | 0.552
36 | GUUCCGUUGGCGUAAUGGUAACGCGUCUCCCUCCUAAGGAGAAGACUGCGGGUUCCAGUCCCGUACGAAACG [G56C G68A] | 0.7
37 | GUUCCGUUGGCGUAAUGGUAACGCGUCUCCCUCCUAAGGAGAAGACUGCGGGUUCGAAUCCCGUCCAGAACG [G58A A65C G67A] | 0.643
38 | GUUCCGUUGGCGUAAUGGUAACGCGUCUCCCUCCUAAGGAGAAGACUGCGGGUUCGGGACCCGGACGGAACG [A57G U59A U64G] | ≤ 0.5
